1 compound from ChEMBL document CHEMBL1142981, “Identification and synthesis of a novel selective partial PPARdelta agonist with full efficacy on lipid metabolism in vitro and in vivo” (J Med Chem, 2007) can be followed below.

The subject of data set [1] is Mus musculus. The data set is described as follows: Increase in HDL level in human ApoB100/CETP transgenic mouse at 20 mg/kg, po after 6 weeks relative to control. It is filed as functional.
For data set [2], the system named is Mus musculus. Nature of the data set: Decrease in insulin level in human ApoB100/CETP transgenic mouse at 10 mg/kg, po after 6 weeks by ELISA relative to control. It is filed as functional. Set-up: scale not given: the % may be the effect or the level left. In general terms: ELISA stands for enzyme-linked immunosorbent assay.
Data set [3] is described as follows: Clearance in Sprague-Dawley rat at 1.06 mg/kg, iv. It is filed as ADME, organism-based. On the set-up: dose 1.06 mg/kg, route intravenous. The settings on record: in vivo. The essentials: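 Male SD rats dosed once i.v. or p.o. (n = 8 per route), vehicle 5% ethanol, 10% HPCD, phosphate buffer pH 7.5-8.0. One animal sacrificed at each of 5, 15, 30, 60, 90, 120, 240 and 360 min; EDTA plasma analysed by high turbulence LC-MS/MS. Each data point represents one animal.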

The subject of data set [4] is Mus musculus. Nature of the data set: Increase in HDL level in human ApoB100/CETP transgenic mouse at 10 mg/kg, po after 6 weeks relative to control. It is filed as functional.
The test system of data set [5] is Mus musculus. The data set is described as follows: Decrease in total cholesterol level in human ApoB100/CETP transgenic mouse at 10 mg/kg, po after 6 weeks relative to control. It is filed as functional. Set-up: scale not given: the % may be the effect or the level left.
Data set [6] relates to Mus musculus. The data set is described as follows: Decrease in HbA1c level in human ApoB100/CETP transgenic mouse at 10 mg/kg, po after 6 weeks relative to control. It is filed as functional. Set-up: scale not given: the % may be the effect or the level left.

A word on the clearance: it is the volume of plasma or blood freed of the substance per unit of time. Take `O=C(O)COc1ccc(SCC=C(c2ccc(Br)cc2)c2ccc(Br)cc2)cc1Cl`: the Activity in the data set with Mus musculus [1] is reported as 33%; in the data set on Mus musculus [2] it was 8%; in the data set with Mus musculus [4] it was 14%; in the data set with Mus musculus [5] it was 14%; with Mus musculus [6], 9%. In data set [3], this compound gave a clearance of 11.9 mL/min/kg.
